Bioassay records (PubChem BioAssay)
This excerpt belongs to a sample that is enriched for hits.
A1 apoptosis 2: blocks A1, raising caspase activity. MEF A1-2A-BIM cells, caspase-Glo luminescence, 3 h; percent of clofoctol response, DMSO zero. AID 2465. 24,000 tested, under 10 active. caspase activation, % (concentration not given with the values); in the data active means caspase activation above about 5.9%
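Evaluation: Caspase-3/7 activity from luminescence increase | Assay system: A1-2A-BIM mouse embryonic fibroblasts | Quantity: 2500 MEF cells/well | Medium: RPMI-1640 plus 10% FBS | Detection: Caspase-Glo 3/7 luminescence, 1 h at room temperature | Dosing: 50 nL compound per well, pinned | Timing: Cells settled overnight, compound exposure 3 h at 37 °C, 5% CO2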
INS-1E rescue: rescue of cytokine-induced death in INS-1E beta cells; INS-1E cytokine-induced death, ATP luminescence, 48 h; normalised: neutral wells 0, positive control 100; protection from cytokine-induced ATP loss, % at 10 µM; actives 0.1% (n = 20,000); AID 488910;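 active means mean replicate protection from cytokine-induced ATP loss at least 50% and at least 75% of replicates each reaching 50%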
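Assay system: INS-1E rat cells / Quantity: 8000 cells per well / Medium: RPMI without phenol red, 5% FBS / Probe or stimulus: three-cytokine cocktail (IFN-γ, TNF-α, IL-1β) / Dosing: one compound concentration, pin transfer / Timing: 48 h co-treatment, 10 min post-lysis read / Technique: CellTiter-Glo luminescence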
T cruzi HTS: intracellular Trypanosoma cruzi inhibition; intracellular Trypanosoma cruzi in host cells, plate reader; activity score (inhibition), % at 5.01 µM; actives 4.9% (n = 22,000); AID 651903; in the data active means activity score above about 55%;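 further: parasites and compound incubated about four days before reading; 0% = median of neutral control wells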
Starred values were filed as active, the others as inactive.

For C[C@H]1CN([C@@H](C)CO)C(=O)Cc2cc(NC(=O)Nc3ccc(C(F)(F)F)cc3)ccc2O[C@H]1CN(C)CC1CC1 the results were A1 apoptosis 2 -2, INS-1E rescue 4 and T cruzi HTS 10.
For C[C@@H]1CCCCO[C@@H](CN(C)C(=O)Nc2ccc(C(F)(F)F)cc2)[C@@H](C)CN([C@H](C)CO)C(=O)c2cc(NC(=O)Nc3ccccc3)ccc2O1 the results were A1 apoptosis 2 0, INS-1E rescue -6 and T cruzi HTS 64*.
COc1ccc(CN(C)C[C@@H]2Oc3c(NC(=O)c4ccncc4)cccc3C(=O)N([C@H](C)CO)C[C@H]2C)cc1 was read as A1 apoptosis 2 1, INS-1E rescue 4 and T cruzi HTS 76*.
Screening Cc1noc(C)c1S(=O)(=O)N(C)C[C@@H]1OCCCC[C@@H](C)Oc2ccc(NC(=O)Cc3ccccc3)cc2C(=O)N([C@@H](C)CO)C[C@@H]1C returned A1 apoptosis 2 0.
`COc1cc2c(cc1OC)CN(C(=O)[C@H]1[C@@H]3C(=O)O[C@@H](c4ccccc4)[C@@H](c4ccccc4)N3[C@@H](c3ccc(O)cc3)[C@]13C(=O)Nc1ccc(C#CC4=CCCCC4)cc13)CC2` gave A1 apoptosis 2 -1.
`C[C@@H]1CN([C@@H](C)CO)C(=O)Cc2cc(N(C)C)ccc2O[C@@H]1CN(C)C(=O)Nc1cccc2ccccc12` gave A1 apoptosis 2 0, INS-1E rescue 3 and T cruzi HTS -13.
C[C@@H](O)[C@@H](O)[C@@H](O)C/C=N/NC(=O)c1cccc(C(=O)NO)c1 was read as A1 apoptosis 2 1, INS-1E rescue 5 and T cruzi HTS -12.
`C[C@@H]1CN([C@H](C)CO)C(=O)Cc2cc(NC(=O)Cc3ccccc3)ccc2O[C@H]1CN(C)Cc1ccc(C(F)(F)F)cc1` gave A1 apoptosis 2 -2, INS-1E rescue -5 and T cruzi HTS 70*.
C[C@@H]1CN([C@H](C)CO)C(=O)Cc2cc(NC(=O)Nc3ccc(C(F)(F)F)cc3)ccc2O[C@@H]1CN(C)S(=O)(=O)c1ccc(F)cc1 was read as A1 apoptosis 2 0, INS-1E rescue -9 and T cruzi HTS 72*.
Screening C[C@H]1CN([C@@H](C)CO)C(=O)c2cccc(NC(=O)c3ccncc3)c2O[C@H]1CN(C)C(=O)Nc1ccc(C(F)(F)F)cc1 returned A1 apoptosis 2 1, INS-1E rescue 8 and T cruzi HTS 86*.
For C[C@H]1CN([C@@H](C)CO)C(=O)c2cccc(NC(=O)Nc3ccc4c(c3)OCO4)c2O[C@@H]1CN(C)Cc1ccc(C(=O)Nc2ccccc2N)cc1 the results were A1 apoptosis 2 -1, INS-1E rescue 10 and T cruzi HTS 68*.
Screening C[C@H]1CN([C@@H](C)CO)C(=O)c2cccc(NC(=O)NC3CCCCC3)c2O[C@@H]1CN(C)Cc1ccc(Oc2ccccc2)cc1 returned INS-1E rescue -21 and T cruzi HTS 49.
`COc1ccc(S(=O)(=O)Nc2ccc3c(c2)CC(=O)N([C@@H](C)CO)C[C@@H](C)[C@H](CN(C)Cc2ccc(C(F)(F)F)cc2)O3)cc1` gave A1 apoptosis 2 -1.
`O=C(O)c1ccc(/C=N/NC(=O)c2cccc(C(=O)NO)c2)cc1` gave A1 apoptosis 2 0, INS-1E rescue 0 and T cruzi HTS -3.
Screening C[C@@H]1CCCCO[C@H](CN(C)C(=O)Nc2ccc(C(F)(F)F)cc2)[C@H](C)CN([C@@H](C)CO)C(=O)c2cc(NC(=O)Nc3ccccc3)ccc2O1 returned A1 apoptosis 2 0.
`O=C(NO)c1ccc(C(=O)N/N=C/Cc2ccccc2)cc1` gave A1 apoptosis 2 1.
C[C@H](CO)N1C[C@H](C)[C@H](CN(C)Cc2ccc(C(F)(F)F)cc2)Oc2ccc(NC(=O)Nc3ccc4c(c3)OCO4)cc2CC1=O was read as A1 apoptosis 2 -1, INS-1E rescue -29 and T cruzi HTS 67*.
For C[C@H]1CN([C@@H](C)CO)C(=O)Cc2cc(NS(=O)(=O)c3ccccc3)ccc2O[C@H]1CN(C)Cc1ccc(-c2ccccc2)cc1 the results were INS-1E rescue 2 and T cruzi HTS 3.
For C[C@@H]1CN([C@@H](C)CO)C(=O)Cc2cc(NC(=O)Nc3cccc4ccccc34)ccc2O[C@H]1CN(C)Cc1ccc(Cl)c(Cl)c1 the results were A1 apoptosis 2 1.
Screening COc1ccc(S(=O)(=O)Nc2ccc3c(c2)CC(=O)N([C@H](C)CO)C[C@H](C)[C@H](CN(C)Cc2ccc(Oc4ccccc4)cc2)O3)cc1 returned INS-1E rescue -16 and T cruzi HTS 22.
For Cc1noc(C)c1S(=O)(=O)Nc1ccc2c(c1)CC(=O)N([C@@H](C)CO)C[C@H](C)[C@H](CN(C)Cc1ccc(C(=O)Nc3ccccc3N)cc1)O2 the results were A1 apoptosis 2 0.
C[C@H](CO)N1C[C@H](C)[C@H](CN(C)Cc2ccc(C(=O)Nc3ccccc3N)cc2)Oc2ccc(NC(=O)CCC(F)(F)F)cc2CC1=O was read as A1 apoptosis 2 0, INS-1E rescue 29 and T cruzi HTS 53.
